Screening results as filed in PubChem.
Compounds with a hit are over-represented: about 2.5% of the library has one in this group of screens.
TRPML3 agonist: activates the human TRPML3 channel | Q8TDD5 | HEK293 TRPML3-YFP, Fluo-8 calcium fluorescence; 100% = the carbachol control signal | activation, % at 3 µM | 220,000 compounds, 0.29% hits;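 active means activation above its plate's cutoff, the mean activation of the plate's test wells plus 3 SD, cut at about 12% in these data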
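Material: TRPML3-YFP stable HEK293 cells | Dosing: One concentration, 3 µM nominal, 0.3% DMSO | Timing: 125 s total fluorescence read per well | Technique: Fluo-8 calcium dye fluorescence, ex 470-495, em 515-575 nm | Measure: Percent activation from peak-to-basal fluorescence ratio, scaled between DMSO and carbachol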
OX1R antag-1: antagonists of human orexin 1 receptor; O43613; CHO/OX1R cells, Fluo-8 calcium fluorescence, orexin A; inhibition, % at 5 µM; 330,000 compounds, 0.43% hits; AID 434989;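 active means inhibition above its plate's threshold, mean inhibition of all tested compounds on the plate plus 3 SD, cut at about 37% in these data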
Target sequence (O43613 whole entry, looked up): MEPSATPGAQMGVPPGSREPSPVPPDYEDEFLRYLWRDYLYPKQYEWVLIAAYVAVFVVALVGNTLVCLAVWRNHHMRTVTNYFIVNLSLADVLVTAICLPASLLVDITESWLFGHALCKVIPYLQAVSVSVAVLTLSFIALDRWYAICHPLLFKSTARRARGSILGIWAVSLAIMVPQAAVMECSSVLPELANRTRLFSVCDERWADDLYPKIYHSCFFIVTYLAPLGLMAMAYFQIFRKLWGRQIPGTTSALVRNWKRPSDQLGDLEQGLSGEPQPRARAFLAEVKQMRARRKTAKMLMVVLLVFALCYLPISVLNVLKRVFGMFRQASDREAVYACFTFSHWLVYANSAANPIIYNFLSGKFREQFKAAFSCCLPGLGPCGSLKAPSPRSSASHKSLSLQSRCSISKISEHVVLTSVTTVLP
CHO parental Ca: counter-screen: ATP calcium response change in parental CHO cells. parental CHO-K1, ATP-induced calcium, Fluo-8 fluorescence. 330,000 compounds, 0.63% hits. inhibition, % at 5.6 µM;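 active means inhibition above that plate's mean sample inhibition plus 3 SD, cut at about 26% in these data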
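Assay system – parental CHO cells · Reagent – ATP stimulus · Detection – intracellular calcium via Fluo-8 no-wash fluorescent dye · Evaluation – percent inhibition of ATP-evoked calcium rise, normalized to controls · Controls – ATP wells versus no-ATP DMSO wells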
TRPN1 ag: zebrafish TRPN1 (NompC) channel agonism; activation, % at 3 µM; HEK293 zebrafish TRPN1-YFP, Fluo-8 calcium fluorescence; 100% = response to 87 µM carbachol; 220,000 compounds, 0.18% hits;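 active means activation above its plate's cutoff, the mean activation of test wells on that plate plus 3 SD, cut at about 19% in these data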
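Material: zebrafish TRPN1-YFP in HEK293 cells; Doses: single test compound dose, 3 µM nominal, 0.3% DMSO; Timing: dye loading 1 h at 37 °C, then 30 min room temperature; Technique: intracellular calcium fluorescence with Fluo-8; Benchmarks: high carbachol 87 µM, low DMSO alone.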
OX1R antag-2: OX1R (human) antagonism | inhibition, % at 6.6 µM | OX1R-expressing cells, FRET antagonist read-out | O43613 | 330,000 compounds, 1.8% hits; in the data active means inhibition mostly above about 38%, no sharp cut-off; inactive means mostly below about 40%
Hits are given with their value; - = inactive; . = no result shown.

SMILES	TRPML3 agonist	OX1R antag-1	CHO parental Ca	TRPN1 ag	OX1R antag-2
COCC(=O)N(C)C[C@H]1N[C@@](C)(C(=O)OC)[C@H]2C(=O)N(Cc3ccccc3)C(=O)[C@@H]12	.	-	-	.	-
CCCCCc1nc2c(C#N)c(-c3ccc(Cl)cc3)ccn2n1	-	-	-	-	-
COC(=O)CNC(=O)/C=C/c1cc(Br)ccc1OC	-	-	-	-	-
CCSC1=NSC2=NC(=O)/C(=C\c3coc4ccccc4c3=O)C(=N)N12	15	54	59	25	-
CCN(CCn1cccn1)C(=O)CCc1nnc(CCCc2ccccc2)o1	26.5	-	-	43.8	-
O=C(O)C(Cc1c[nH]c2ccccc12)N1Cc2ccccc2C1=O (centres undefined)	-	-	-	-	-
O=C(CN1C2CCCC1CC(NC(=O)c1ccccc1)C2)Nc1ccccc1C(F)(F)F (centres undefined)	.	-	-	.	67.6
c1csc(-c2cn3ccc4ccccc4c3n2)c1	-	-	-	-	74
COc1ccc(CC(=O)Nc2cccc(-c3nnc(-c4ccc(C)cc4)o3)c2)cc1OC	-	-	-	-	-
COc1ccc(NC(=O)Cn2c(=O)n(CC3CCCO3)c(=O)c3cc(OC)c(OC)cc32)cc1OC (centres undefined)	.	-	-	.	-
CCOc1ncccc1C(=O)NNC(=O)c1csc(N2CCOCC2)n1	.	-	-	.	-
O=[N+]([O-])c1sccc1CS(=O)(=O)c1ccccc1	-	-	-	-	51
O=S(=O)(Nc1ccccc1Cl)c1ccc(NS(=O)(=O)c2cccs2)cc1	.	-	-	.	-
Nc1nnc(/C=C/c2ccccc2Cl)s1	-	-	-	-	-
CC(OC(=O)c1ccc2c(c1)S(=O)(=O)c1ccccc1C2=O)C(N)=O (centres undefined)	.	-	-	.	71
Cc1cccc2cc(C#N)c(SCC(=O)N3CC(=O)Nc4ccccc43)nc12	-	-	-	-	71
CN(CC(=O)Nc1c(Cl)cccc1Cl)C(=O)CNC(=O)c1ccco1	.	-	-	.	-
CCOC(=O)c1c(NC(=O)c2ccco2)sc2c1CCCC2	-	-	-	-	-
Cc1cc(C)cc(OCC(=O)OCC(=O)c2ccc3c(c2)NC(=O)CO3)c1	-	-	38	-	-
Cc1ccn2cc(-c3cccc(NC(=O)C(C)C)c3)nc2c1	-	-	-	-	-
CCn1c(CCNC(=O)c2ccc(Cl)c(Cl)c2)nnc1SCCOc1ccc(OC)cc1	-	-	-	-	41
CCOc1cc(C(=O)OCC(=O)NC(C)c2ccccc2)ccc1OCC(=O)N1CCOCC1 (centres undefined)	-	-	-	-	-
Cc1ccc(NC(=S)NCC(C)CSc2ccc(Cl)cc2)cc1 (centres undefined)	-	-	-	-	-
CCC(=O)N1CCC2(CC1)Oc1ccc(Cl)cc1C(=O)C21CC(c2cccnc2)=NO1 (centres undefined)	.	-	-	.	-
O=C1C(Cl)=C(NC(=O)c2ccccc2)C(=O)C(Cl)=C1NC(=O)c1ccccc1	.	-	-	.	48
SMILES	TRPML3 agonist	OX1R antag-1	CHO parental Ca	TRPN1 ag	OX1R antag-2
COc1cccc(-c2nc(NCC3CCCO3)c3ccccc3n2)c1O (centres undefined)	-	-	-	-	-
CCOc1cc(/C=N/N2CCOCC2)ccc1OCc1ccc(C(=O)OC)o1	144	-	-	382	-
COc1cc(C(=O)O)ccc1OCC(=O)N1CCOCC1	-	-	-	-	-
Cc1ccsc1-c1nc(CSCC(=O)N2CCN(c3ccccc3)CC2)c(C)o1	-	-	-	-	37.8
Cc1ccccc1OCCn1c(C)nc2ccccc21	.	-	35	.	-
CCOC(=O)c1c(C)[nH]c(C)c1S(=O)(=O)NCc1ccccc1C	.	-	-	.	49.8
O=C(Nc1ccc(N2CCN(C(=O)c3ccco3)CC2)c(Cl)c1)c1cc2ccccc2o1	-	-	36.5	-	71.9
Cc1nnc2c3ccccc3c(-c3ccc(O)cc3)nn12	-	-	-	-	-
Cc1ccc(-c2nc(CSCC(=O)N3CCCC3)c(C)o2)cc1	-	-	-	-	-
CN(C)c1cc(Nc2ccc(O)cc2)c([N+](=O)[O-])c2nonc12	-	-	-	-	-
COc1cccc2cc(C(=O)Nc3ccccc3Cl)/c(=N/NS(=O)(=O)c3ccccc3)oc12	.	-	-	.	-
COc1ccc(NC(=O)CNC(=O)c2nn(-c3ccc(OC)cc3OC)c(=O)c3ccccc23)c(OC)c1	.	-	-	.	-
CCc1ccc(-n2cccc2/C=C2/C(=N)N3C(=NC2=O)SN=C3S(C)(=O)=O)cc1	-	-	-	-	66
C[n+]1ccccc1Nc1cc([N+](=O)[O-])ccc1N	.	-	-	.	-
